The labels stand for the following.
B1: tRNA (parent)
chain: GUUCCGUUGGCGUAAUGGUAACGCGUCUCCCUCCUAAGGAGAAGACUGCGGGUUCGAGUCCCGUACGGAACG

This sample holds only a part of the variants without activity. A value given as a limit tells only on which side of the number the result lay.

In this data set the parent is B1. Description: yeast fitness relative to wild type (ratio to wild type); higher = fitter; tRNA-Arg(CCU), competitive growth, 37 C, YPD. The essentials:
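A pool of Saccharomyces cerevisiae strains, each with a tRNA-Arg(CCU) gene variant at the native genomic locus, was competed in YPD at 37°C for 24 hours across six parallel replicates. The variants had been chemically synthesised at a 3% per-site mutation rate over 69 sites, and gene amplicons before and after competition were read by 100-nucleotide paired-end sequencing. Darwinian fitness relative to wild type rested on changes in genotype frequencies. Genotypes required ≥ 100 starting reads, and estimates < 0.5 were set to 0.5.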
C11A A21C A37C A40C A69C: the yeast fitness is not above 0.5. The value for C11A A45G U53G was not above 0.5. As for C11A A14G C31G C34G, the yeast fitness is not above 0.5.

With C11A A43G U64A, the yeast fitness came out at 0.601. With C11A C31A G68C the figure was not above 0.5.

On to G10C U35G C62G, for which the yeast fitness came out at 0.52. The value for C11A C24U U32A U35C U59C was not above 0.5; that for C11A C34A G44C A70U was not above 0.5.

C11A A37U G67A: the yeast fitness is not above 0.5. For C11A A14U A42G C62A C66U, the yeast fitness was not above 0.5. With C11A C61G A65C the figure was 0.567; with C11A C29A A42G, not above 0.5.

For the variant C11A C27U G41C A42G C60G, the yeast fitness is not above 0.5. As for C11A C31U G56A G58C, the yeast fitness was determined as 0.595. Regarding G10U A15U C31G G50C U59C, the yeast fitness was not above 0.5. The value for C11A C27U A36G C49A was not above 0.5; that for C11A C30G G48C was not above 0.5; that for C11A A21U C27A U35G was not above 0.5.

For the variant C11A C24U G56A G67C A70G, the yeast fitness was not above 0.5. As for C11A A43G, the yeast fitness turned out to be 0.621. As for C11A C62A A65C, the yeast fitness is not above 0.5. The value for C11A A36U C61U A65U was not above 0.5; that for C11A C31G A42U was 0.537; that for G10C U19A C24U was 0.531. Regarding C11A A43U C46U U47G A70U, the yeast fitness is not above 0.5. With C11A C31A U53A the figure was not above 0.5.

For the variant C11A C62G A69U, the yeast fitness was not above 0.5.

As for C11A A20G G39A G51A U53A G63C, the yeast fitness turned out to be 0.545. With C11A A20U C29U C33G C62A A70U the figure was not above 0.5; with C11A A42G A43U C46U C62U, 0.582; with G10C U19C A65G A70C, not above 0.5.

Turning to C11A A15C A57G C61U, the yeast fitness is not above 0.5. In the case of C11A C33U U54C, the yeast fitness was not above 0.5.

Regarding C11A C24U U32G A40U U64G, the yeast fitness is not above 0.5. With C11A C29A C46A A70G, the yeast fitness was found to be 0.541. The value for G10U C66U was 0.794; that for C11A A37U G48A was not above 0.5. C11A A20U C27U U47C G50A: the yeast fitness stood at 0.618. In the case of C11A C27A A69U, the yeast fitness is not above 0.5.

With G10U G17A C29G C55G C60U, the yeast fitness was not above 0.5. With C11A C31G C34G C46G U59A G63A, the yeast fitness is not above 0.5. With C11A C24G C34G A36G the figure was not above 0.5; with C11A C24U G38C, not above 0.5; with C11A G17U A20G C31A, not above 0.5.

C11A C27G U59A: the yeast fitness is not above 0.5. With C11A A21C C31A G58A the figure was not above 0.5; with C11A A37U, 0.587; with C11A A37G, 0.566. With C11A C31A C61A the figure was 0.563; with C11A A43U C46U U47G, 0.565; with C11A G17A U35G U59C, 0.568.

Consider C11A A21U G41A G58A A65G, for which the yeast fitness was not above 0.5. For the variant C11A A14G C29U A65C, the yeast fitness is not above 0.5.

As to C11A C31G C33U C61G U64A, the yeast fitness is not above 0.5.

For the variant C11A C27U C33U U35C C62U A65G, the yeast fitness is not above 0.5. On to C11A A15C C24G G58A, for which the yeast fitness is not above 0.5. The value for C11A A20U U28A C60G was 0.521; that for C11A A14U U59C C62U was not above 0.5. As to G10C U26C C55U, the yeast fitness came out at 0.507. With C11A A21C C31A C62U the figure was not above 0.5; with G10C U32C A42C G68C, not above 0.5. As to C11A C31A G44C A65G, the yeast fitness was 0.553. The value for C11A C31A G44C A65U was not above 0.5. The value for C11A C22G G25A C34A G41A C66A was not above 0.5; that for C11A A21U U54G was not above 0.5; that for C11A A36G C62U was 0.539. Regarding C11A C34G A43G C46G, the yeast fitness worked out at 0.708. The value for C11A C24G C34U C49A was not above 0.5. The value for C11A C61G A65C A70C was not above 0.5. The value for C11A A21G C34U A37G G58A was not above 0.5; that for G10C U28G G39A C49A C55U was not above 0.5; that for G10C U32C C33A A45U was not above 0.5.

For the variant G10U G12A A43C A69G, the yeast fitness stood at 0.566. For the variant C11A C24A A36G G48A, the yeast fitness was not above 0.5. With C11A A21U G41A the figure was not above 0.5.

For C11A A14U A21C C46U U53C A65G, the yeast fitness was 0.575. With C11A C31U C34U G58C C60U C62U G63C the figure was not above 0.5. With C11A C27G U35A A43U U54C A65G G68A the figure was not above 0.5; with C11A A20U C33U C34U G48A C66U, 0.557; with C11A C33G A43C G68A A70G, not above 0.5. C11A A20U C61U: the yeast fitness amounted to 0.558. With C11A A15U A20C C34G A65C the figure was not above 0.5; with C11A C24U C34A A37U C62A C66A, 0.599; with C11A A14G C24U G41C C55G, 0.581.

C11A C24G C30G G56A: the yeast fitness is not above 0.5.

Regarding C11A G18A G68A, the yeast fitness was not above 0.5.

On to C11A C29A G56A C66G, for which the yeast fitness was not above 0.5. The value for C11A C27U C61G was not above 0.5; that for G10U A69U was 0.864. With C11A A21C C55U, the yeast fitness was not above 0.5. The value for C11A A15C U54C C66G was not above 0.5; that for C11A C27U C33U U35C C61G A65G was not above 0.5.

With C11A C27G U32C C33U C62U A65G, the yeast fitness is not above 0.5. With C11A C24G C30G C55G, the yeast fitness was not above 0.5. The value for C11A A20G C62U C66A was not above 0.5; that for C11A A20G C62A G67A was not above 0.5. The value for C11A A36C G56C was 0.614; that for C11A C30U C49A was not above 0.5.

As for G10C U35G C66U, the yeast fitness was not above 0.5. With C11A A21U A43U G58C C60A C66U the figure was 0.563. The value for G10C U26A G38A A40U was not above 0.5; that for G10C U26C A45G C49U C55G was not above 0.5; that for C11A A37G A40G A43G G52C U59G was not above 0.5.

For G10C U26A A43G C60U C62U A70C, the yeast fitness was not above 0.5. The value for C11A A57G C66U was not above 0.5; that for C11A G18C C27A G48A U54C was 0.76. C11A C27G C55A C61G: the yeast fitness was not above 0.5. With C11A A21C G51C U59G the figure was not above 0.5. With C11A C33A A36C the figure was 0.506; with C11A C31A C61G A65C A70C, not above 0.5; with C11A A15G A20G A37C G50A G67C, not above 0.5. The value for C11A C31U U53A was 0.513; that for C11A G12A G23A C33G A45C was not above 0.5; that for C11A A15G A20G C24U A37C G50A G67C was not above 0.5. As to C11A C33U, the yeast fitness was determined as 0.533. Regarding C11A C33G, the yeast fitness was 0.654. The value for C11A C31U A70U was 0.629; that for C11A C31A G51C was not above 0.5. For C11A C34A C55U C60A, the yeast fitness is not above 0.5. For the variant C11A A36U, the yeast fitness came out at 0.559. For C11A A36G, the yeast fitness stood at 0.646. With C11A G12C U53G A65U, the yeast fitness is not above 0.5.

C11A C30U G56A A69C: the yeast fitness was not above 0.5.

C11A C27U C46G: the yeast fitness was 0.524.

Consider C11A G18A C31U A69C, for which the yeast fitness amounted to 0.605. With C11A G17A C62U C66U the figure was not above 0.5. The value for C11A C29U C31G G58C was not above 0.5; that for C11A C29A G52C G68C was not above 0.5; that for C11A C33U C49U C61U was not above 0.5. With C11A A20U C30G A45C G48A the figure was not above 0.5; with C11A A20C C24U C55G, 0.617. As for C11A A21C C34A A57U C61A, the yeast fitness stood at 0.539.

With C11A A42C G50C A57C C61G, the yeast fitness is not above 0.5. As to C11A C27A C55U G63A G67C, the yeast fitness was not above 0.5. For the variant C11A C33A A36C G63C C66G, the yeast fitness came out at 0.582. As for C11A C22G G48C, the yeast fitness is 0.535. On to C11A A20U U32C, for which the yeast fitness was found to be 0.733. For C11A C22G C33U C34A G41A A65G, the yeast fitness stood at 0.527. Regarding C11A C31U A65U, the yeast fitness is not above 0.5. The value for C11A A37G C49A was 0.653; that for C11A A15C C24G C61A A69C was not above 0.5; that for C11A A15U C30A A42C was not above 0.5. With C11A C49G the figure was 0.782; with C11A C49U, 0.658. With G10C U54G the figure was not above 0.5; with G10C U54A, not above 0.5. For the variant C11A C34G U59G, the yeast fitness was not above 0.5. The value for C11A C62A A70U was not above 0.5; that for C11A A21C C31A was 0.567; that for C11A A37C C49G was not above 0.5. The value for C11A A42C A65U C66U was 0.623; that for C11A A21C C31A C55G was not above 0.5.

As for C11A A21U A43U, the yeast fitness was not above 0.5.

With C11A A20U U32C G68C, the yeast fitness is not above 0.5. For G10U A20C A57G, the yeast fitness came out at 0.511.

As for C11A G17C C22G G23C G58C A70G, the yeast fitness was not above 0.5. With C11A C30U A43C G67U the figure was not above 0.5; with G10C U26A C31U, 0.578; with C11A G18A A36U G41C C55U U64C, not above 0.5. As to C11A C29A A57G A65C, the yeast fitness is not above 0.5. With C11A A40G the figure was 0.602. With C11A A14G U19G A43C U53A C66U the figure was 0.601; with C11A A45C, 0.563.

Regarding C11A A43U C46U U47G G58A, the yeast fitness was not above 0.5. With C11A C49G A69U, the yeast fitness was found to be 0.585. With G10C U32A A36G the figure was not above 0.5; with C11A C27G U35A A43U, not above 0.5.

(Values after the RNAGym collection of RNA variant scans (doi:10.1126/science.aae0568).)
